Where a name gives a salt, the structure may show the parent alone. Blank lines part the entries; values can stand above or below the compound they belong to.
Tests used:
β1AR-JM3 [1] = target: T1, β1AR-JM3 (Meleagris gallopavo, UniProt P07700, A282L/C116L/D200E/D322K/F327A/F338M/I129V/M90V/R68S/Y227A/Y343L); experiment: Competition binding, displacement of ^3H-DHA; design: species or system turkey; settings: competition with ^3H-DHA
[2] = Thermostability assay of detergent-solubilised receptors expressed in E. coli; type: physicochemical, turkey; settings: for increase in thermostability (apparent Tm) relative to β1AR-m23: solubilised in NG
[3] = Thermostability assay of cysteine mutants expressed in HEK293T cells; type: physicochemical, turkey; settings: Cys mutants, solubilised in NG
In short: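 Transiently transfected HEK293T cells were harvested after 48 h, held 1 h on ice in 75 mM Tris pH 8, 12.5 mM MgCl2, 2 mM EDTA, then detergent-solubilised at 4°C. Samples were diluted in 20 mM Tris pH 8, 0.4 M NaCl and heated 30 min at a range of temperatures without ligand. 3H-DHA (80 nM final) was added for 1 h at 4°C; gel-filtration separation gave apparent Tm.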

β1AR-m23 = β1AR-m23 (Meleagris gallopavo, UniProt P07700, A282L/C116L/F327A/F338M/M90V/R68S/Y227A); experiment: Saturation binding of ^3H-DHA to DDM-solubilised receptor; design: species or system turkey; settings: read-out: KD for ^3H-DHA, E. coli membranes, solubilised in DDM, n = 4
Chain of β1AR-m23 (P07700 34-424 R68S/M90V/C116L/Y227A/A282L/F327A/F338M): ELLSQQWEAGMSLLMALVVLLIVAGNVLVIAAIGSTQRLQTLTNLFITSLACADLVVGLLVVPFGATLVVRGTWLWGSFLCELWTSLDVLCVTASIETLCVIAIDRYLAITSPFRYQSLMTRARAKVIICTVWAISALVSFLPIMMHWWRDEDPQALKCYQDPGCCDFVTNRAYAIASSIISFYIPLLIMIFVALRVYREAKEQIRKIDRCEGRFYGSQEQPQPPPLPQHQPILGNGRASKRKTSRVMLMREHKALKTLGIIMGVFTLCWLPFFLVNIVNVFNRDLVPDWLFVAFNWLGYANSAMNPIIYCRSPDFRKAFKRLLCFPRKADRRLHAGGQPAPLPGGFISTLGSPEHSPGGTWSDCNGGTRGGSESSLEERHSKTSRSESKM
In short: (§1)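 Receptor expressed in E. coli XL1 by auto-induction (37°C 6 h, then 25°C overnight). French-press membranes were solubilised for 1 h on ice in 20 mM Tris pH 8, 0.4 M NaCl, 1% detergent. Binding ran in 20 mM Tris pH 8, 0.4 M NaCl, 0.1% DDM with 1.25-160 nM 3H-DHA. KD came from nonlinear regression; 2-4 experiments in duplicate.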

β1AR-JM3 [4] = target: T1, β1AR-JM3; experiment: as above; design: species or system turkey; settings: read-out: KD for ^3H-DHA, E. coli membranes, solubilised in DDM, n = 4
In short: as §1

[5] = in dodecylmaltoside (DDM); cited from earlier work

T1 sequence (P07700 34-424 R68S/M90V/C116L/I129V/D200E/Y227A/A282L/D322K/F327A/F338M/Y343L): as the sequence (P07700 34-424 R68S/M90V/C116L/Y227A/A282L/F327A/F338M) above, with I96V, D167E, D289K, Y310L counted along it

- fold weaker binding to β1AR-JM3 compared to wild-type β1AR (β1AR-JM3 [1]): 4960 fold
Compound: NC[C@H](O)c1ccc(O)c(O)c1 [noradrenaline, L-(-)-norepinephrine bitartrate salt monohydrate]

Compound: D322K: β1AR-m23 salt bridge mutant D322K
- increase in thermostability (apparent Tm) relative to β1AR-m23 [2]: 5 °C

Compound: V103C: single cysteine mutant of β1AR-m23
- destabilisation (decrease in thermostability) relative to β1AR-m23 [3]: 7 °C

- Kd (β1AR-m23): 5.5 ± 1.1 nM
- Kd (β1AR-JM3 [4]): 10.6 ± 1.6 nM
Compound: 1-[4,6-propyl-^3H]dihydroalprenolol [^3H-DHA]

Compound: β1AR-m23: residues 34-424 of turkey β1-adrenoceptor with R68S, M90V, Y227A, A282L, F327A, F338M and C116L
- apparent Tm ([2]; 0.8% NG, identical conditions): 23.4 ± 0.8 °C
- increase of the apparent Tm relative to wild type [5]: 21 °C

Compound: wild-type receptor: residues 34-424 of the turkey β1AR
- decrease in stability on addition of Zn^2+ ([2]; 1 mM ZnCl2): up to 7 °C

Compound: Y343L: most stabilising single mutation of β1AR-m23 from the leucine scan
- increase in thermostability (apparent Tm) relative to β1AR-m23 [2]: 5 °C

Compound: M44C: single cysteine mutant of β1AR-m23
- destabilisation (decrease in thermostability) relative to β1AR-m23 [3]: 4 °C
